# Results taken from ChEMBL document CHEMBL1944548, “Discovery of kinase spectrum selective macrocycle (16E)-14-methyl-20-oxa-5,7,14,26-tetraazatetracyclo[19.3.1.1(2,6).1(8,12)]heptacosa-1(25),2(26),3,5,8(27),9,11,16,21,23-decaene (SB1317/TG02), a potent inhibitor of cyclin dependent kinases (CDKs), Janus kinase 2 (JAK2), and fms-like tyrosine …” (J Med Chem, 2012).
# pIC50: −log10 of the molar value. The source made the active and inactive calls. The calls are words filed in the database; no cut-off is given here.
# Assays:
# [1] = AUC (0 to infinity) in BALB/c mouse at 75 mg/kg, po by LC-MS/MS analysis; format: ADME, organism-based; parameters: time infinity, dose 75 mg/kg, route oral; details: plasma
# Procedure, shortened: (§1)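 Male BALB/c mice (~10−12 weeks, 17−22 g) gavaged with 75 mg/kg as a suspension in 0.5% methylcellulose/0.1% Tween 80. Serial blood by cardiac puncture over 0−24 h into K3EDTA, plasma stored at −70 °C, LC−MS/MS; parameters by noncompartmental analysis.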
# [2] = biological target: Cyclin-dependent kinase 2 (Homo sapiens) (UniProt P24941); experiment: Inhibition of CDK2 in human HCT116 cells assessed as Rb phosphorylation at 200 nM after 24 hrs by Western blot analysis; format: cell-based; details: HCT-116
# Procedure, shortened: (§2)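 HCT-116 cells (2 × 10^5 in McCoy's medium with 2 mM L-glutamine and 10% FBS) seeded 16−24 h before dosing. Each dish exposed to one compound concentration or DMSO for 24 h. Lysis in modified RIPA buffer; protein by Bradford. 30 μg lysate run on 10% SDS−PAGE, blotted to PVDF, probed for phospho-Rb and β-actin. ECL detection.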
# [3] = Plasma protein binding in human at 1000 ng/ml after 4 hrs by equilibrium dialysis method; format: ADME, cell-free; details: read-out: PPB
# Procedure, shortened: (§3)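 Equilibrium dialysis of plasma (mouse, dog, human) spiked to 1000 ng/mL against PBS, 4 h at 37 °C. Buffer side extracted in triplicate with MTBE, dried, reconstituted in methanol/water 60:40, measured by LC−MS/MS.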
# [4] = AUC (0 to infinity) in BALB/c mouse at 5 mg/kg, iv by LC-MS/MS analysis; format: ADME, organism-based; parameters: time infinity, dose 5 mg/kg, route intravenous; details: plasma
# [5] = Half life in dog liver microsomes at 5 uM by LC-MS/MS analysis; format: ADME, Canis lupus familiaris, Microsome
# Procedure, shortened: (§4)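 5 μM with mouse, rat, dog or human liver microsomes (~0.87 mg/mL), 50 mM potassium phosphate pH 7.4, NADPH regeneration system, 37 °C.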
# [6] = Terminal half life in BALB/c mouse at 75 mg/kg, po by LC-MS/MS analysis; format: ADME, organism-based; parameters: dose 75 mg/kg, route oral; details: in vivo, read-out: beta t1/2 (converted)
# Procedure, shortened: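 Male BALB/c mice, ~10−12 weeks, 17−22 g. Given 75 mg/kg by oral gavage as a suspension in 0.5% methylcellulose/0.1% Tween 80. Serial blood taken by cardiac puncture over 0−24 h into K3EDTA; plasma stored at −70 °C. Analysis by LC−MS/MS, parameters by noncompartmental methods.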
# HCT-116 [7] = experiment: Antitumor activity against human HCT116 cells xenografted in BALB/c nude mouse assessed as tumor growth inhibition at 50 mg/kg, po qd administered thrice in a week for 15 days; format: functional, organism-based; parameters: dose 50 mg/kg
# Procedure, shortened: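 Female BALB/c nude mice implanted sc with 5 × 10^6 HCT-116 cells; treatment began day 8 after inoculation when tumors were 75–144 mm3 (group mean 105 mm3), 9–10 mice/group. Oral gavage at 50 or 75 mg/kg, Mon/Wed/Fri, in 0.5% methylcellulose/0.1% Tween 80, to day 15. Volume (w2l)/2 measured twice weekly. %TGI from day-15 median volumes vs vehicle.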
# [8] = Half life in rat liver microsomes at 5 uM by LC-MS/MS analysis; format: ADME, Microsome; procedure, shortened: as §4
# [9] = Oral bioavailability in BALB/c mouse at 75 mg/kg by LC-MS/MS analysis; format: ADME, organism-based; details: in vivo; procedure, shortened: as §1
# HL-60 = experiment: Antiproliferative activity against human HL60 cells after 48 hrs; format: functional, cell-based; details: HL-60, 48 h
# [10] = Plasma protein binding in mouse at 1000 ng/ml after 4 hrs by equilibrium dialysis method; format: ADME, cell-free; details: read-out: PPB (converted); procedure, shortened: as §3
# [11] = Tmax in BALB/c mouse at 75 mg/kg, po by LC-MS/MS analysis; format: ADME, organism-based; parameters: dose 75 mg/kg, route oral; details: in vivo; procedure, shortened: as §1
# [12] = Apparent permeability of the compound from apical to basolateral side in human Caco2 cells at 5 uM after 21 to 28 days by LC/MS analysis; format: ADME, cell-based; details: Caco-2
# Procedure, shortened: (§5)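 5 μM in HBSS (DMSO <1%) dosed apical or basolateral on 21−28-day confluent Caco-2 monolayers, both sides pH 7.4. Sampled at 2 h, quantified by LC/MS with four-point calibration. Monolayer integrity checked by pre-experiment TEER (450−650 Ωcm2) and Lucifer yellow; efflux ratio = Papp B→A / Papp A→B.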
# [13] = Apparent permeability of the compound from basolateral to apical side in human Caco2 cells at 5 uM after 21 to 28 days by LC/MS analysis; format: ADME, cell-based; details: Caco-2; procedure, shortened: as §5
# Cytochrome P450 3A4 = Cytochrome P450 3A4 (Homo sapiens, UniProt P08684); experiment: Inhibition of CYP3A4 in human liver microsomes using midazolam as substrate after 5 mins by LC-MS/MS analysis; format: ADME, Microsome
# [14] = biological target: Cyclin-dependent kinase 2 (Homo sapiens) (UniProt P24941); experiment: Inhibition of CDK2 in human HCT116 cells assessed as Rb phosphorylation at 40 nM after 24 hrs by Western blot analysis; format: cell-based; details: HCT-116; procedure, shortened: as §2
# HCT-116 [15] = experiment: Antitumor activity against human HCT116 cells xenografted in BALB/c nude mouse assessed as tumor growth inhibition at 75 mg/kg, po qd administered thrice in a week for 15 days; format: functional; details: HCT-116, 360 h, read-out: GI
# [16] = Plasma protein binding in dog at 1000 ng/ml after 4 hrs by equilibrium dialysis method; format: ADME, cell-free, Canis lupus familiaris; details: read-out: PPB; procedure, shortened: as §3
# DU-145 = experiment: Antiproliferative activity against human DU145 cells after 48 hrs; format: functional, cell-based; details: DU-145, 48 h
# [17] = Oral bioavailability in Beagle dog at 10 mg/kg by LC-MS/MS analysis; details: in vivo
# Cytochrome P450 2D6 = Cytochrome P450 2D6 (Homo sapiens, UniProt P10635); experiment: Inhibition of CYP2D6 in human liver microsomes using dextromethorphan as substrate after 30 mins by LC-MS/MS analysis; format: ADME, Microsome
# Procedure, shortened: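 Human liver microsomes with 1 mM NADPH at 37 °C. Test concentrations 0.05, 0.25, 0.5, 2.5, 5 and 25 μM; final DMSO 0.35%. CYP1A: 0.25 mg/mL microsomes, ethoxyresorufin 0.5 μM, 5 min. CYP2D6: 0.5 mg/mL microsomes, dextromethorphan 5 μM, 30 min. IC50 from the fall in metabolite formation versus vehicle control. Selective inhibitors served as positive controls.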
# [18] = biological target: Tyrosine-protein kinase JAK2 (Homo sapiens, UniProt O60674); experiment: Inhibition of recombinant JAK2 using poly(Glu,Ala,Tyr) as substrate after 2 hrs by luminescence assay
# COLO 205 = experiment: Antiproliferative activity against human COLO205 cells after 48 hrs; format: functional, cell-based; details: COLO 205, 48 h
# [19] = Oral bioavailability in Wistar rat at 10 mg/kg by LC-MS/MS analysis; details: in vivo
# [20] = Solubility of the compound in PBS buffer at 250 uM at pH 7 by UV spectrophotometry; format: physicochemical
# Cytochrome P450 2C19 = Cytochrome P450 2C19 (Homo sapiens, UniProt P33261); experiment: Inhibition of CYP2C19 in human liver microsomes using mephenytoin as substrate after 60 mins by LC-MS/MS analysis; format: ADME, Microsome
# Procedure, shortened: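 Human liver microsomes (0.5 mg/mL for CYP2C19, 1 mg/mL for CYP2C9), NADPH 1 mM, test at 0.05−25 μM (DMSO 0.35% final), 37 °C; probes mephenytoin 25 μM (CYP2C19) and tolbutamide 120 μM (CYP2C9), 60 min each. IC50 from decrease in metabolite formation vs vehicle.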
# Cytochrome P450 2C19, sequence (P33261 whole entry): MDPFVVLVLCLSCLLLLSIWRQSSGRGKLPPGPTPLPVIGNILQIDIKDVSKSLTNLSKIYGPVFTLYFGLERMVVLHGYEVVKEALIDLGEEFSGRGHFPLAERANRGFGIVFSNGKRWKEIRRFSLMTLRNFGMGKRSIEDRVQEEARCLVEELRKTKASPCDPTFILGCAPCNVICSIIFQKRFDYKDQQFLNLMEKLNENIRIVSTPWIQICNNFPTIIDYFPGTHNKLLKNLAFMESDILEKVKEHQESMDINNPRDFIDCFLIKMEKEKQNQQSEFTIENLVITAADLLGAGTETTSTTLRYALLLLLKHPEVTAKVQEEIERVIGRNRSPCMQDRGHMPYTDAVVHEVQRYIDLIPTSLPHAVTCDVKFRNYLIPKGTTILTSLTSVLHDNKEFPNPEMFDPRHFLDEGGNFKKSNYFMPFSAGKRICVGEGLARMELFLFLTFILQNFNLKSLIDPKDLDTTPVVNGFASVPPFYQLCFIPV
# Cytochrome P450 3A4, sequence (P08684 whole entry): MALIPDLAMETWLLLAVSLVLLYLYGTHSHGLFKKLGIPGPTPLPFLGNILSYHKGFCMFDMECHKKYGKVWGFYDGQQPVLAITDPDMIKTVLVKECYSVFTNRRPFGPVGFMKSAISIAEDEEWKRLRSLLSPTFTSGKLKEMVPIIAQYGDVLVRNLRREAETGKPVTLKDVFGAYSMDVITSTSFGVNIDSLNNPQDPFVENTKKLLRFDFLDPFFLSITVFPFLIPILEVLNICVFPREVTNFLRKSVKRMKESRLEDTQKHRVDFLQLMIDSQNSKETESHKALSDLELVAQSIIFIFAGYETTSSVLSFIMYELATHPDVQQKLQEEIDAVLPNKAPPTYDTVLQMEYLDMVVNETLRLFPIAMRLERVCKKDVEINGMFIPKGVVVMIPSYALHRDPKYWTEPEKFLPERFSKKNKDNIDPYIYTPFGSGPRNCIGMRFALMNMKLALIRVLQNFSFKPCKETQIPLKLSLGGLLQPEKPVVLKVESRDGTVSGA
# Cytochrome P450 2D6, sequence (P10635 whole entry): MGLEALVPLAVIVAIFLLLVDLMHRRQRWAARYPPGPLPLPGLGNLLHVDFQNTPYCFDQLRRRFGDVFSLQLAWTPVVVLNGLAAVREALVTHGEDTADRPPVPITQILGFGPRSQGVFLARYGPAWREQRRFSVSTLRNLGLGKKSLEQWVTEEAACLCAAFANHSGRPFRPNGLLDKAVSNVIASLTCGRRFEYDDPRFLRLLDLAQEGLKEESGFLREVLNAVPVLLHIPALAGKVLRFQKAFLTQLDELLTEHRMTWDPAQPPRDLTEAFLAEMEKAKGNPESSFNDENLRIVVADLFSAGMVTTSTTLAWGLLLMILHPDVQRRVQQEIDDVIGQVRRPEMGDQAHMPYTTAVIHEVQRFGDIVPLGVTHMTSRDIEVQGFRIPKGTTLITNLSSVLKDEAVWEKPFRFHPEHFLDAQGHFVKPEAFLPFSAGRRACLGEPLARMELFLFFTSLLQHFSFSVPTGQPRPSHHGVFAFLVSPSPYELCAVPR
# Tyrosine-protein kinase JAK2, sequence (O60674 whole entry): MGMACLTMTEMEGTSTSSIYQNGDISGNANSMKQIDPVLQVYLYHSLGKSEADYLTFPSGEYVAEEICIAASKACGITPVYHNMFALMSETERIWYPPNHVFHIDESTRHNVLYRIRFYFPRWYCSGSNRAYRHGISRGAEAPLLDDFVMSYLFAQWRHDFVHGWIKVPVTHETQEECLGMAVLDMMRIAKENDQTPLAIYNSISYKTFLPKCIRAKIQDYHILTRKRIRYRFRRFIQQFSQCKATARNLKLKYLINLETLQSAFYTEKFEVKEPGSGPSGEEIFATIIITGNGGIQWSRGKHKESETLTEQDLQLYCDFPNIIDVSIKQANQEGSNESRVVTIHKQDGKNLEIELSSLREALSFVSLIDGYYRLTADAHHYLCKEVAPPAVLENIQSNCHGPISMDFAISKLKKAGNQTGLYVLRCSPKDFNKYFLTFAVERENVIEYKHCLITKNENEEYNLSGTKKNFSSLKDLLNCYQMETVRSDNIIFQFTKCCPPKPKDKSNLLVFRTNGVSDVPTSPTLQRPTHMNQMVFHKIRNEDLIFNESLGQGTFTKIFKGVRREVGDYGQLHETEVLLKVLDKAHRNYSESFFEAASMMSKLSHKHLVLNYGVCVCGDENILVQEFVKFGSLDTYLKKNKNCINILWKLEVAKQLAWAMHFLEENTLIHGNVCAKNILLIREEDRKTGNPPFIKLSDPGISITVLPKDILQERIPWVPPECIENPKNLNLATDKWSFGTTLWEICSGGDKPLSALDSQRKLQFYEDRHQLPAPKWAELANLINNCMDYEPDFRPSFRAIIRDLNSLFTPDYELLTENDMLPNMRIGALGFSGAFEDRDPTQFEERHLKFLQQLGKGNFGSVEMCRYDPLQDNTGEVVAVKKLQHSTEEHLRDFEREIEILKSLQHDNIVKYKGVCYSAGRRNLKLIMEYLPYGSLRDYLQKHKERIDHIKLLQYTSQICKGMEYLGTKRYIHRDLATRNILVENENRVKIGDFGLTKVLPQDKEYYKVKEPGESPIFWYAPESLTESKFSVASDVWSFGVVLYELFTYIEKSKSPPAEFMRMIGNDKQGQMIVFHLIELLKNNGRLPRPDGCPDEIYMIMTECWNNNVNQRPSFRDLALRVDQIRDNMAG
smiles,measurement,setting,value
CN1C/C=C/CCOc2cccc(c2)-c2ccnc(n2)Nc2cccc(c2)C1 [ZOTIRACICLIB],AUC(0-inf),[1],2520 ng·h/mL
same,inhibition,[2],Active
same,"fraction unbound at 4 h, 1000 ng/ml",[3],0.001
same,AUC(0-inf),[4],752 ng·h/mL
same,half-life at 5 µM,[5],33 min
same,half-life,[6],366 min
same,growth inhibition (GI),HCT-116 [7],Active
same,half-life at 5 µM,[8],11 min
same,bioavailability,[9],24%
same,pIC50,HL-60,7.23
same,"fraction unbound at 4 h, 1000 ng/ml",[10],0.006
same,Tmax,[11],30 min
same,Papp A→B at 5 µM,[12],28 ×10⁻⁶ cm/s
same,Papp B→A at 5 µM,[13],27.4 ×10⁻⁶ cm/s
same,pIC50,Cytochrome P450 3A4,< 4.60
same,inhibition,[14],Active
same,inhibition in vivo at 75 mg/kg,HCT-116 [15],82%
same,"fraction unbound at 4 h, 1000 ng/ml",[16],0.001
same,pIC50,DU-145,6.85
same,bioavailability,[17],37%
same,pIC50,Cytochrome P450 2D6,6.02
same,pIC50,[18],7.14
same,pIC50,COLO 205,7.14
same,bioavailability,[19],4%
same,solubility at 250 µM,[20],71.8 µg/mL
same,pIC50,Cytochrome P450 2C19,< 4.60
